In ChEMBL document CHEMBL5126632, “Balancing Affinity, Selectivity, and Cytotoxicity of Hydrazone-Based G-Quadruplex Ligands for Activation of Interferon β Genes in Cancer Cells” (J Med Chem, 2022):

Experiments:
Quadruplex DNA [1] = assay: Stabilization of c-kit2 G4 quadruplex d(CGGGCGGGCGCTAGGGAGGGT) DNA (unknown origin) assessed as thermal stability by measuring difference in melting temperature t1/2 by circular dichroism spectroscopy (reference value: 61.5 +/- 0.5 degC); type: nucleic-acid assay
Quadruplex DNA [2] = assay: Stabilization of human Tel26 G4 quadruplex DNA assessed as thermal stability by measuring difference in melting temperature t1/2 by circular dichroism spectroscopy; type: nucleic-acid assay
Quadruplex DNA [3] = assay: Stabilization of c-myc G4 quadruplex d(TTAGGGTTAGGGTTAGGGTTAGGGTT) DNA (unknown origin) assessed as thermal stability by measuring difference in melting temperature t1/2 by circular dichroism spectroscopy (reference value: 72 +/- 0.5 degC); type: nucleic-acid assay
[4] = Stabilization of d(CGC GAA TTC GCG TIT CGC GAA TTC GCG) DNA hairpin (unknown origin) assessed as thermal stability by measuring difference in melting temperature t1/2 by circular dichroism spectroscopy (reference value: 75.4 +/- 0.2 degC)
Procedure, shortened: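 CD melting of 15 μM annealed hairpin duplex in 5 mM K phosphate pH 7.0 with 20 mM KCl, with or without ligand at 2 molar equiv added to the folded DNA. The signal was followed at 252 nm from 20 to 100 °C at 1 °C/min, with T1/2 taken from a curve fit. ΔT1/2 is relative to DNA alone; duplicate runs, averaged.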

Quadruplex DNA [5] = assay: Stabilization of c-kit1 G4 quadruplex d(DNA AGGGAGGGCGCTGGGAGGAGGG) DNA (unknown origin) assessed as thermal stability by measuring difference in melting temperature t1/2 by circular dichroism spectroscopy (reference value: 54 +/- 0.5 degC); type: nucleic-acid assay
[6] = Genotoxicity in mouse MNMCA1 cells assessed as induction of micronuclei formation at 1 uM incubated for 24 hrs by measuring fold change by DAPI staining based analysis; type: toxicity, cell-based; details: mnmca1, 24 h
U2OS [7] = assay: Induction of DNA damage in human U2OS cells assessed as increase in gammaH2AX phosphorylation at S139 incubated for 24 hrs by immunofluorescence microscopy; type: functional, cell-based; details: read-out: IC50 (the source's name)
Procedure, shortened: (§1)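 U2OS cells treated 24 h. Fixed with 4% formaldehyde, permeabilized with 0.5% Triton X-100, blocked with 8% BSA, stained with anti-γH2AX (1:500) and Alexa Fluor 594 secondary, DAPI counterstain. Fluorescence microscopy signal quantified as fold over untreated.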

[8] = Cytotoxicity against mouse MNMCA1 cells assessed as cell survival preincubated for 24 hrs with compound further incubated for 48 hrs in drug free medium by MTT assay; type: functional, cell-based
Procedure, shortened: (§2)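 Exponentially growing cells seeded and treated 24 h after seeding with increasing concentrations for 24 h. Cells then recovered 48 h in drug-free medium. MTT added for 1 h at 37 °C, formazan dissolved in DMSO, absorbance read at 540 nm. IC50 from linear regression. Means ± SEM of two independent experiments in triplicate.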

U2OS [9] = assay: Cytotoxicity against human U2OS cells assessed as cell survival preincubated for 24 hrs with compound further incubated for 48 hrs in drug free medium by MTT assay; type: functional, cell-based; procedure, shortened: as §2
U2OS [10] = assay: Induction of DNA damage in human U2OS cells assessed as fold increase in gammaH2AX phosphorylation at […] by measuring fold change at 10 uM incubated for 24 hrs by immunofluorescence microscopy; type: functional; procedure, shortened: as §1
Quadruplex DNA [11] = assay: Binding affinity to c-kit2 G4 quadruplex d(CGGGCGGGCGCTAGGGAGGGT) DNA (unknown origin) assessed as dissociation constant by Microscale thermophoresis analysis; type: nucleic-acid assay
Procedure, shortened: (§3)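 MST with Cy5.5-labelled G4 oligonucleotide held at 20 nM, folded in 5 mM potassium phosphate pH 7.0 with 20 mM KCl plus 0.1% Tween. Ligand in 1:2 serial dilution mixed 1:1 with DNA, 20% DMSO final. Kd taken from binding curves.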

Quadruplex DNA [12] = assay: Displacement of thiazole orange from c-kit2 G4 quadruplex d(CGGGCGGGCGCTAGGGAGGGT) DNA (unknown origin) assessed as relative affinity by fluorescent intercalator displacement assay; type: nucleic-acid assay
Procedure, shortened: (§4)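 G4 DNA at 0.25 μM with 0.5 μM thiazole orange in 5 mM potassium phosphate pH 7.0 containing 20 mM KCl (LiCl for c-myc), 20 °C. Ligand titrated from 0.5 to 20 molar equiv with 3 min equilibration per addition. Excitation 485 nm, emission 500–650 nm. %displacement = 100 − (F/F0×100); DC50 is the concentration displacing 50% TO. Duplicate titrations.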

[13] = Stabilization of F-c-kit1-T (unknown origin) assessed as difference in melting temperature t1/2 in presence of d(CGC GAA TTC GCG TIT CGC GAA TTC GCG) DNA hairpin (unknown origin) measured at 1:50 G4 to hairpin DNA ratio by FRET assay
Procedure, shortened: (§5)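 FRET melting of 0.2 μM prefolded FAM/TAMRA dual-labelled c-kit1 G4 in 5 mM K phosphate pH 7.0 with 20 mM KCl. Ligand was added at 2 molar equiv, with unlabelled hairpin competitor at 3 or 10 μM final (15 or 50 equiv relative to G4). FAM emission was read at 520 nm (excitation 492 nm) while heating at 0.2 °C/min over 15–90 °C. ΔT1/2 is relative to no ligand; at least duplicate, averaged.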

Quadruplex DNA [14] = assay: Stabilization of F-c-kit1-T quadruplex DNA (unknown origin) by measuring difference in melting temperature t1/2 by FRET assay; type: nucleic-acid assay
Procedure, shortened: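 FRET melting of 0.2 μM prefolded FAM/TAMRA-labelled c-kit1 in 5 mM potassium phosphate pH 7.0 with 20 mM KCl, with ligand at 2 molar equiv. Unlabelled hairpin competitor added at 3 or 10 μM (15 or 50 equiv). FAM emission at 520 nm (excitation 492 nm) followed from 15 to 90 °C at 0.2 °C/min. ΔT1/2 versus no ligand. At least duplicate.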

[15] = Stabilization of F-c-kit1-T (unknown origin) assessed as difference in melting temperature t1/2 in presence of d(CGC GAA TTC GCG TIT CGC GAA TTC GCG) DNA hairpin (unknown origin) measured at 1:15 G4 to hairpin DNA ratio by FRET assay; procedure, shortened: as §5
Quadruplex DNA [16] = assay: Binding affinity toc-myc G4 quadruplex d(TTAGGGTTAGGGTTAGGGTTAGGGTT) DNA (unknown origin) assessed as dissociation constant by Microscale thermophoresis analysis; type: nucleic-acid assay; procedure, shortened: as §3
Quadruplex DNA [17] = assay: Displacement of thiazole orange from c-kit1 G4 quadruplex d(DNA AGGGAGGGCGCTGGGAGGAGGG) DNA (unknown origin) assessed as relative affinity by fluorescent intercalator displacement assay; type: nucleic-acid assay; procedure, shortened: as §4
Quadruplex DNA [18] = assay: Binding affinity to c-kit1 G4 quadruplex d(DNA AGGGAGGGCGCTGGGAGGAGGG) DNA (unknown origin) assessed as dissociation constant by Microscale thermophoresis analysis; type: nucleic-acid assay; procedure, shortened: as §3
Quadruplex DNA [19] = assay: Displacement of thiazole orange from c-myc G4 quadruplex d(TTAGGGTTAGGGTTAGGGTTAGGGTT) DNA (unknown origin) assessed as relative affinity by fluorescent intercalator displacement assay; type: nucleic-acid assay; procedure, shortened: as §4
[20] = Genotoxicity in mouse MNMCA1 cells assessed as induction of micronuclei formation measured after 24 hrs by DAPI staining based analysis; type: toxicity, cell-based; details: mnmca1, 24 h
Quadruplex DNA [21] = assay: Stabilization of G4 quadruplex DNA in human U2OS cells assessed as BG4 foci formation by measuring fold increase in G4 structure at 10 uM by immunofluorescence microscopy; type: cell-based
Procedure, shortened: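 U2OS cells on coverslips treated for […]. Fixed in methanol/acetic acid 3:1, permeabilized with 0.1% Triton X-100, blocked in 2% milk. Stained with 0.5 μg BG4 for 2 h, then anti-FLAG and Alexa Fluor 488 secondary. Signal quantified as fold over untreated.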

Compound	ΔTm (Quadruplex DNA [1]) [°C]	ΔTm (Quadruplex DNA [2]) [°C]	ΔTm (Quadruplex DNA [3]) [°C]	ΔTm [4] [°C]	ΔTm (Quadruplex DNA [5]) [°C]	other results
Cc1ccc(-c2nc3n(ccc4nc(-c5ccc(C)cc5)c(/C=N/NC(=N)N)n43)c2C=O)cc1	16.2	2.1	4.6	2.3	6.1	
Cc1ccc(-c2nc3n(ccc4nc(-c5ccc(C)cc5)c(/C=N/NC5=NCCN5)n43)c2/C=N/NC2=NCCN2)cc1	26.5	4.5	8.5	2.4	17.1	
O=Cc1c(-c2ccccc2)nc2n1ccc1nc(-c3ccccc3)c(/C=N/NC3=NCCN3)n12						fold change (FC) [6]: 2.5; EC50 (U2OS [7]): 4000 nM; IC50 [8]: 2300 nM; IC50 (U2OS [9]): 4000 nM; fold change (FC) (U2OS [10]): 1.55
Clc1ccc(-c2nc3n(ccc4nc(-c5ccccc5)c(/C=N/NC5=NCCN5)n43)c2/C=N/NC2=NCCN2)cc1	19.2	6.6	10.6	1.2	17.7	Kd (Quadruplex DNA [11]): 500 nM; IC50 (Quadruplex DNA [12]): 1400 nM; ΔTm [13]: 23.8 °C; ΔTm (Quadruplex DNA [14]): 26.6 °C; ΔTm [15]: 24.8 °C; Kd (Quadruplex DNA [16]): 1200 nM; IC50 (Quadruplex DNA [17]): 1200 nM; Kd (Quadruplex DNA [18]): 70 nM; IC50 (Quadruplex DNA [19]): 1300 nM
Cc1ccc(-c2nc3n(ccc4nc(-c5ccc(C)cc5)c(/C=N/NC(=N)N)n43)c2/C=N/NC(=N)N)cc1	> 30	5.5	15.6	4.1	18.5	
N=C(N)N/N=C/c1c(-c2ccccc2)nc2ccn3c(C=O)c(-c4ccccc4)nc3n12	24.2	4.3	5.8	1.7	11.2	fold change (FC) [6]: 2.5; Kd (Quadruplex DNA [11]): 370 nM; ΔTm [13]: 22.2 °C; EC50 (U2OS [7]): 2400 nM; ΔTm (Quadruplex DNA [14]): 22 °C; IC50 [8]: 1900 nM; ΔTm [15]: 21.6 °C; Kd (Quadruplex DNA [16]): 7000 nM; Kd (Quadruplex DNA [18]): 300 nM; IC50 (U2OS [9]): 2600 nM; fold change (FC) (U2OS [10]): 2.32
N=C(N)N/N=C/c1c(-c2ccc(Cl)cc2)nc2n1ccc1nc(-c3ccccc3)c(/C=N/NC(=N)N)n12	> 30	8.3	14.3	2.6	20.1	
NCCOc1cc(C(=O)Nc2cc(OCCN)c3ccccc3n2)nc(C(=O)Nc2cc(OCCN)c3ccccc3n2)c1 [PYRIDOSTATIN]						IC50 [8]: 27000 nM
Cc1ccc(-c2nc3n(ccc4nc(-c5ccccc5)c(/C=N/NC(=N)N)n43)c2C=O)cc1	20.8	3.8	3.1	1.2	6.6	
Cc1ccc(-c2nc3ccn4c(/C=N/NC5=NCCN5)c(-c5ccccc5)nc4n3c2/C=N/NC2=NCCN2)cc1	> 30	5.3	9.1	1.1	15.2	Kd (Quadruplex DNA [11]): 130 nM; IC50 (Quadruplex DNA [12]): 1200 nM; ΔTm [13]: 20.2 °C; EC50 (U2OS [7]): 100000 nM; fold change (FC) [20]: 0.4; fold change (FC) (Quadruplex DNA [21]): 2.4; ΔTm (Quadruplex DNA [14]): 22.4 °C; IC50 [8]: 28600 nM; ΔTm [15]: 21.4 °C; IC50 (Quadruplex DNA [17]): 1300 nM; Kd (Quadruplex DNA [18]): 120 nM; IC50 (U2OS [9]): 108000 nM; fold change (FC) (U2OS [10]): 1.45; IC50 (Quadruplex DNA [19]): 1300 nM
Clc1ccc(-c2nc3ccn4c(/C=N/NC5=NCCN5)c(-c5ccccc5)nc4n3c2/C=N/NC2=NCCN2)cc1	22	6.3	7.4	1.2	15.5	Kd (Quadruplex DNA [11]): 490 nM; IC50 (Quadruplex DNA [12]): 1700 nM; ΔTm [13]: 19.6 °C; EC50 (U2OS [7]): 20000 nM; fold change (FC) [20]: 0.4; fold change (FC) (Quadruplex DNA [21]): 0.77; ΔTm (Quadruplex DNA [14]): 24.6 °C; IC50 [8]: 23500 nM; ΔTm [15]: 21.4 °C; Kd (Quadruplex DNA [16]): 3000 nM; IC50 (Quadruplex DNA [17]): 2700 nM; Kd (Quadruplex DNA [18]): 380 nM; IC50 (U2OS [9]): 20200 nM; fold change (FC) (U2OS [10]): 1.37; IC50 (Quadruplex DNA [19]): 1800 nM
Cc1ccc(-c2nc3n(ccc4nc(-c5ccccc5)c(/C=N/NC5=NCCN5)n43)c2/C=N/NC2=NCCN2)cc1	> 30	6.2	13.1	2.2	21.4	
N=C(N)N/N=C/c1c(-c2ccccc2)nc2n1ccc1nc(-c3ccc(Cl)cc3)c(/C=N/NC(=N)N)n12	> 30	5	17.6	2.3	21.4	
Clc1ccc(-c2nc3n(ccc4nc(-c5ccc(Cl)cc5)c(/C=N/NC5=NCCN5)n43)c2/C=N/NC2=NCCN2)cc1	13.7	3.3	5.5	3.5	9.6	
N=C(N)N/N=C/c1c(-c2ccsc2)nc2ccn3c(C=O)c(-c4ccsc4)nc3n12	25.2	4.8	9.1	2.7	16.1	
Cc1ccc(-c2nc3n(ccc4nc(-c5ccccc5)c(/C=N/NC(=N)N)n43)c2/C=N/NC(=N)N)cc1	> 30	6.3	16.9	3.2	25.2	
N=C(N)N/N=C/c1c(-c2ccc(Cl)cc2)nc2n1ccc1nc(-c3ccc(Cl)cc3)c(/C=N/NC(=N)N)n12	> 30	4.1	11.4	2.9	11.1	
C(=N\NC1=NCCN1)/c1c(-c2ccsc2)nc2n1ccc1nc(-c3ccsc3)c(/C=N/NC3=NCCN3)n12	14.9	3.8	4.7	2	10.3	
Cc1ccc(-c2nc3n(ccc4nc(-c5ccc(C)cc5)c(/C=N/NC5=NCCN5)n43)c2C=O)cc1	6.8	1.3	1.5	0	3.8	
